# Calls of active or inactive are those of the source. The rule behind the calls is not given here.
# What was measured:
# MC-38 = assay: Antitumor activity against mouse Colon 38 cells implanted in iv dosed C57BL/6 mouse administered as single dose; type: functional, organism-based
# How it was run: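 Female C57BL/6 mice, 6 weeks old, given about 30 mg Colon 38 tumor tissue s.c. in the flank. Randomized into groups of n = 5 when tumors reached about 300 mm3 (day 1). Compound in 5% glucose given as a single iv tail-vein dose on day 1; controls received 5% glucose. Tumor volume = (length × width²)/2 and body weight tracked.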
# [1] = test system: Syncephalastrum racemosum; assay: Antimicrobial activity against Syncephalastrum racemosum at 5 ug/mL by agar diffusion method; type: functional; conditions: read-out: IZ
# Escherichia coli [2] = assay: Antimicrobial activity against Escherichia coli at 1.25 ug/mL by agar diffusion method; type: functional; conditions: read-out: IZ
# Escherichia coli [3] = assay: Antimicrobial activity against Escherichia coli at 5 ug/mL by agar diffusion method; type: functional; conditions: read-out: IZ
# Candida albicans [4] = assay: Antimicrobial activity against Candida albicans at 1.25 ug/mL by agar diffusion method; type: functional; conditions: read-out: IZ
# Staphylococcus aureus [5] = assay: Antimicrobial activity against Staphylococcus aureus at 5 ug/mL by agar diffusion method; type: functional; conditions: read-out: IZ
# Measles morbillivirus = assay: Antiviral activity against Measles virus infected in intracranially dosed hamster assessed as inhibition of subacute sclerosing panencephalitis; type: functional
# How it was run: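 Hamsters under ether anesthesia injected intracranially, into the subarachnoid space at 2 mm depth, at 5, 10 and 20 mg/kg/day for 10 days. Four animals per group sacrificed on days 1–20. Brains homogenized in PBS and centrifuged, supernatant deproteinized with ethanol, then MIC in brain tissue determined by HPLC and bioassay.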
# Penicillium italicum [6] = assay: Antimicrobial activity against Penicillium italicum at 5 ug/mL by agar diffusion method; type: functional; conditions: read-out: IZ
# Pseudomonas aeruginosa [7] = assay: Antimicrobial activity against Pseudomonas aeruginosa at 5 ug/mL by agar diffusion method; type: functional; conditions: read-out: IZ
# Penicillium italicum [8] = assay: Antimicrobial activity against Penicillium italicum at 2.5 ug/mL by agar diffusion method; type: functional; conditions: read-out: IZ
# [9] = test system: Syncephalastrum racemosum; assay: Antimicrobial activity against Syncephalastrum racemosum at 1.25 ug/mL by agar diffusion method; type: functional; conditions: read-out: IZ
# Candida albicans [10] = assay: Antimicrobial activity against Candida albicans at 2.5 ug/mL by agar diffusion method; type: functional; conditions: read-out: IZ
# Bacillus subtilis [11] = assay: Antimicrobial activity against Bacillus subtilis at 5 ug/mL by agar diffusion method; type: functional; conditions: read-out: IZ
# Pseudomonas aeruginosa [12] = assay: Antimicrobial activity against Pseudomonas aeruginosa at 1.25 ug/mL by agar diffusion method; type: functional; conditions: read-out: IZ
# Bacillus subtilis [13] = assay: Antimicrobial activity against Bacillus subtilis at 2.5 ug/mL by agar diffusion method; type: functional; conditions: read-out: IZ
# Staphylococcus aureus [14] = assay: Antimicrobial activity against Staphylococcus aureus at 2.5 ug/mL by agar diffusion method; type: functional; conditions: read-out: IZ
# Candida albicans [15] = assay: Antimicrobial activity against Candida albicans at 5 ug/mL by agar diffusion method; type: functional; conditions: read-out: IZ
# Penicillium italicum [16] = assay: Antimicrobial activity against Penicillium italicum at 1.25 ug/mL by agar diffusion method; type: functional; conditions: read-out: IZ
# Aspergillus fumigatus [17] = assay: Antimicrobial activity against Aspergillus fumigatus at 1.25 ug/mL by agar diffusion method; type: functional; conditions: read-out: IZ
# Escherichia coli [18] = assay: Antimicrobial activity against Escherichia coli at 2.5 ug/mL by agar diffusion method; type: functional; conditions: read-out: IZ
# Aspergillus fumigatus [19] = assay: Antimicrobial activity against Aspergillus fumigatus at 5 ug/mL by agar diffusion method; type: functional; conditions: read-out: IZ
# Pseudomonas aeruginosa [20] = assay: Antimicrobial activity against Pseudomonas aeruginosa at 2.5 ug/mL by agar diffusion method; type: functional; conditions: read-out: IZ
# Aspergillus fumigatus [21] = assay: Antimicrobial activity against Aspergillus fumigatus at 2.5 ug/mL by agar diffusion method; type: functional; conditions: read-out: IZ
# [22] = molecular target: T1, DNA topoisomerase 1 (Homo sapiens) (UniProt P11387); assay: Inhibition of topoisomerase 1 relative to etoposide
# T1 sequence (whole entry): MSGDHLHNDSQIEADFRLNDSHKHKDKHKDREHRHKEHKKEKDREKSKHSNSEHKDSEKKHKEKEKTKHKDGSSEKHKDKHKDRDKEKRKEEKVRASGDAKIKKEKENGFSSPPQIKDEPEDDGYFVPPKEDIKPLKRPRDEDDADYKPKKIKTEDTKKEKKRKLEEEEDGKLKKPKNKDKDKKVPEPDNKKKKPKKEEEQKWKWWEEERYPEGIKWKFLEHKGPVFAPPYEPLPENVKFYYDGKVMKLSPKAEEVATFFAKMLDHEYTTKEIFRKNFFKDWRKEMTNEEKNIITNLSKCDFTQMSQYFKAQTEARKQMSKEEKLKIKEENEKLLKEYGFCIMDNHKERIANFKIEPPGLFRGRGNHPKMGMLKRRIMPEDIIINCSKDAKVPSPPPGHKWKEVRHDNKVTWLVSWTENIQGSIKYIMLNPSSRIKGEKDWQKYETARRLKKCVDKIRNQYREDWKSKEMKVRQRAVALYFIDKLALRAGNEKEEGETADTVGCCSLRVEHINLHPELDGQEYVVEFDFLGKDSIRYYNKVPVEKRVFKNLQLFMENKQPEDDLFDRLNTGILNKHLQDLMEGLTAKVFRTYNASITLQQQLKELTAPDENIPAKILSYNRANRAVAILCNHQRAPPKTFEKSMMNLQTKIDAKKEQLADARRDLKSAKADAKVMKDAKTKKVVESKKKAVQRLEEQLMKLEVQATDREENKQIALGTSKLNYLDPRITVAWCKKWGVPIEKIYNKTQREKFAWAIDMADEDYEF
# [23] = test system: Radical scavenging activity; assay: Antioxidant activity assessed as DPPH free radical scavenging activity by measuring reduction in DPPH absorbance by ELISA relative to untreated control; type: functional; parameters: concentration or dose not given beside the values
# How it was run: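 Test compounds dissolved in DMSO, ascorbic acid standard in water, both serially diluted. 10 µl sample added to 90 µl of 100 µM DPPH in methanol and kept in the dark at 37 °C for 30 min. Absorbance read at 515 nm. Blank is DMSO plus DPPH. % reduction = (A_B − A_A)/A_B × 100. Run in triplicate.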
# Bacillus subtilis [24] = assay: Antimicrobial activity against Bacillus subtilis at 1.25 ug/mL by agar diffusion method; type: functional; conditions: read-out: IZ
# Staphylococcus aureus [25] = assay: Antimicrobial activity against Staphylococcus aureus at 1.25 ug/mL by agar diffusion method; type: functional; conditions: read-out: IZ
# [26] = Antioxidant activity assessed as inhibition of peroxynitrite-mediated 3-nitrotyrosine formation by HPLC; type: functional
# How it was run: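 Tyrosine and peroxynitrite, each 100 µM, reacted with compound at 0–300 µM in 100 mM phosphate buffer pH 7.4 at 37 °C for 15 min. Peroxynitrite made from acidified H2O2 plus KNO2, quenched with NaOH, and kept on ice no longer than 30 min before use.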
# [27] = test system: Syncephalastrum racemosum; assay: Antimicrobial activity against Syncephalastrum racemosum at 2.5 ug/mL by agar diffusion method; type: functional; conditions: read-out: IZ
# [28] = molecular target: DNA topoisomerase 2-alpha (Mus musculus) (UniProt Q01320); assay: Inhibition of topoisomerase 2 from mouse P388 cells assessed as relaxation of pBR322 DNA by agarose gel electrophoresis relative to etoposide; type: cell-based
# How it was run: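 Topoisomerase II purified from P388 cells. One unit relaxes 0.125 µg supercoiled pBR322 DNA, incubated with or without inhibitor at 30 °C for 1 h in 50 mM Tris-HCl pH 8.0, 100 mM KCl, 10 mM MgCl2, 0.5 mM DTT, 1 mM ATP and 30 µg/ml BSA. Products run on 0.7% agarose in TBE, stained with ethidium bromide and imaged under UV.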
# Hepatitis C virus = assay: Antiviral activity against HCV by cell based replicon assay; type: functional, Hepacivirus hominis
# How it was run: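 HCV replicon cells plated at 1×10^4 per well. Next day incubated at 37 °C with serially diluted compound in DMEM with 2% FBS and 0.5% DMSO. HCV RNA copy number measured by quantitative RT-PCR on total cellular RNA. Each point is the average of five replicates. Cytotoxicity measured by MTS in parallel.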
# Chain of DNA topoisomerase 2-alpha (Mus musculus) (Q01320 whole entry): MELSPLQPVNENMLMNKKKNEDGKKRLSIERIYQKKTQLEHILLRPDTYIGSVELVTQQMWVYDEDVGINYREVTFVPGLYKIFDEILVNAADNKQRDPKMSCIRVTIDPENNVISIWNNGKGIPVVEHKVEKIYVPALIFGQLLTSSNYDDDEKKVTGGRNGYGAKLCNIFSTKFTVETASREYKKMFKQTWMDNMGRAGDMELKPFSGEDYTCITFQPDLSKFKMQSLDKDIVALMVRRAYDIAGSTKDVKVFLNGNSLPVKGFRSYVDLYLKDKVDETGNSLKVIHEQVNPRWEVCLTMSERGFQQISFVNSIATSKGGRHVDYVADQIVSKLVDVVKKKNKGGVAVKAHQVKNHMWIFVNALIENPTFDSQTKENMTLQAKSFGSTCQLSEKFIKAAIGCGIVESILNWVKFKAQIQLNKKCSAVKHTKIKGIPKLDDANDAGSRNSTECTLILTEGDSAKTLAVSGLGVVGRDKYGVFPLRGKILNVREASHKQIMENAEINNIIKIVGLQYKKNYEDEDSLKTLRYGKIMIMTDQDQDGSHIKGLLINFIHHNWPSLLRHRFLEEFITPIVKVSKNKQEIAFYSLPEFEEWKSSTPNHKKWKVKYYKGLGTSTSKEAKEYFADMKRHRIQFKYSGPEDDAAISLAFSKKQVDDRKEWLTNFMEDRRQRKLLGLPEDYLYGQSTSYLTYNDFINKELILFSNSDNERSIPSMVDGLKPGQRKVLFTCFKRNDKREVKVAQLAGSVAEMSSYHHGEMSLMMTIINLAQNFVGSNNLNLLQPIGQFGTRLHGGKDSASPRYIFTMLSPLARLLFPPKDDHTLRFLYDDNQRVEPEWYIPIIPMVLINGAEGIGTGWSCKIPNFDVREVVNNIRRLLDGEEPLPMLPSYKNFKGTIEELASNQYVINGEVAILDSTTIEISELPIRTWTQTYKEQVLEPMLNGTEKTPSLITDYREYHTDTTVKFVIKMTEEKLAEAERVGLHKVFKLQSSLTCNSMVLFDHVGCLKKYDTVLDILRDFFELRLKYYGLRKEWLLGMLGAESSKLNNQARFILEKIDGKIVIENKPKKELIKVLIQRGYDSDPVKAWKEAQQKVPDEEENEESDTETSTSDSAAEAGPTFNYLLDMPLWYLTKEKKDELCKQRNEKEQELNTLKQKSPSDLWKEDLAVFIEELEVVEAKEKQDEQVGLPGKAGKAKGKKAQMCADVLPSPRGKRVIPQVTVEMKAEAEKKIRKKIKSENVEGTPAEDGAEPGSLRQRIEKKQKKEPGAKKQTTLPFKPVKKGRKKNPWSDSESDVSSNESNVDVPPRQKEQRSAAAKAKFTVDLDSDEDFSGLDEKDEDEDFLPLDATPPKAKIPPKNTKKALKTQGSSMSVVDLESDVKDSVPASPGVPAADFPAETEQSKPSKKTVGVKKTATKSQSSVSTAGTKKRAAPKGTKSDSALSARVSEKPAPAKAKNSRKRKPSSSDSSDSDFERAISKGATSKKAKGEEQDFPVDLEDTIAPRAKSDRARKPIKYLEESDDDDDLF
Compound,Activity (MC-38),zone of inhibition at 5 µg/mL [1],zone of inhibition at 1.25 µg/mL (Escherichia coli [2]),zone of inhibition at 5 µg/mL (Escherichia coli [3]),zone of inhibition at 1.25 µg/mL (Candida albicans [4]),zone of inhibition at 5 µg/mL (Staphylococcus aureus [5]),MIC (Measles morbillivirus),zone of inhibition at 5 µg/mL (Penicillium italicum [6]),zone of inhibition at 5 µg/mL (Pseudomonas aeruginosa [7]),zone of inhibition at 2.5 µg/mL (Penicillium italicum [8]),zone of inhibition at 1.25 µg/mL [9],zone of inhibition at 2.5 µg/mL (Candida albicans [10]),zone of inhibition at 5 µg/mL (Bacillus subtilis [11]),zone of inhibition at 1.25 µg/mL (Pseudomonas aeruginosa [12]),zone of inhibition at 2.5 µg/mL (Bacillus subtilis [13]),zone of inhibition at 2.5 µg/mL (Staphylococcus aureus [14]),zone of inhibition at 5 µg/mL (Candida albicans [15]),zone of inhibition at 1.25 µg/mL (Penicillium italicum [16]),zone of inhibition at 1.25 µg/mL (Aspergillus fumigatus [17]),MIC (Hepatitis C virus),further results
O=C1/C(=N/Nc2cccc(Cl)c2)CCCc2ccccc21,Active,16 mm,0 mm,9 mm,7 mm,12 mm,6 µg/mL,0 mm,0 mm,0 mm,6 mm,11 mm,17 mm,0 mm,10 mm,9 mm,15 mm,0 mm,6 mm,1 µg/mL,zone of inhibition at 2.5 µg/mL (Escherichia coli [18]): 0 mm; zone of inhibition at 5 µg/mL (Aspergillus fumigatus [19]): 14 mm; zone of inhibition at 2.5 µg/mL (Pseudomonas aeruginosa [20]): 0 mm; zone of inhibition at 2.5 µg/mL (Aspergillus fumigatus [21]): 8 mm; Ratio [22]: 4.9; Activity [23]: 84.1%; zone of inhibition at 1.25 µg/mL (Bacillus subtilis [24]): 7 mm; zone of inhibition at 1.25 µg/mL (Staphylococcus aureus [25]): 5 mm; IC50 [26]: 54.1 µM; zone of inhibition at 2.5 µg/mL [27]: 9 mm; Ratio [28]: 5
O=C1/C(=N/Nc2ccc([N+](=O)[O-])cc2)CCCc2ccccc21,Active,16 mm,0 mm,8 mm,0 mm,9 mm,6.08 µg/mL,0 mm,0 mm,0 mm,4 mm,6 mm,14 mm,0 mm,8 mm,3 mm,12 mm,0 mm,5 mm,1.03 µg/mL,zone of inhibition at 2.5 µg/mL (Escherichia coli [18]): 0 mm; zone of inhibition at 5 µg/mL (Aspergillus fumigatus [19]): 18 mm; zone of inhibition at 2.5 µg/mL (Pseudomonas aeruginosa [20]): 0 mm; zone of inhibition at 2.5 µg/mL (Aspergillus fumigatus [21]): 8 mm; Ratio [22]: 4.4; Activity [23]: 82%; zone of inhibition at 1.25 µg/mL (Bacillus subtilis [24]): 3 mm; zone of inhibition at 1.25 µg/mL (Staphylococcus aureus [25]): 0 mm; IC50 [26]: 5.13 µM; zone of inhibition at 2.5 µg/mL [27]: 9 mm; Ratio [28]: 4.6
NC(=O)c1ncn([C@@H]2O[C@H](CO)[C@@H](O)[C@H]2O)n1 [RIBAVIRIN],–,–,–,–,–,–,77.9 µg/mL,–,–,–,–,–,–,–,–,–,–,–,–,16.1 µg/mL,–
CN(C/C=C/C#CC(C)(C)C)Cc1cccc2ccccc12 [TERBINAFINE],–,21 mm,13 mm,27 mm,6 mm,15 mm,–,19 mm,11 mm,9 mm,9 mm,10 mm,22 mm,0 mm,18 mm,6 mm,19 mm,4 mm,11 mm,–,zone of inhibition at 2.5 µg/mL (Escherichia coli [18]): 20 mm; zone of inhibition at 5 µg/mL (Aspergillus fumigatus [19]): 24 mm; zone of inhibition at 2.5 µg/mL (Pseudomonas aeruginosa [20]): 5 mm; zone of inhibition at 2.5 µg/mL (Aspergillus fumigatus [21]): 18 mm; zone of inhibition at 1.25 µg/mL (Bacillus subtilis [24]): 11 mm; zone of inhibition at 1.25 µg/mL (Staphylococcus aureus [25]): 4 mm; zone of inhibition at 2.5 µg/mL [27]: 13 mm
COc1ccc(N/N=C2\CCCc3ccccc3C2=O)cc1,Active,–,–,–,–,–,6.01 µg/mL,–,–,–,–,–,–,–,–,–,–,–,–,1.01 µg/mL,Ratio [22]: 4.8; Activity [23]: 83.9%; IC50 [26]: 54.2 µM; Ratio [28]: 4.9
